Compound activity deposited in PubChem by Johns Hopkins Ion Channel Center.
Sampled rows, rich in hits. Any-hit rate of the full collection: about 3.1%.
hERG protect = compounds protecting human hERG from proarrhythmic drug block; Q12809; CHO-hERG, FluxOR thallium flux, dofetilide IC70 present; activation (rescue from dofetilide block), less the hit threshold, % at 10 µM; 310,000 compounds, 0.51% hits;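 active means activation above the mean of controls blocked by dofetilide plus 5 SD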;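 further: thallium influx through hERG after potassium depolarization seen as dye fluorescence rise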
KCNQ1 block = human KCNQ1 channel inhibition. P51787. CHO-K1 KCNQ1, FluxOR thallium flux fluorescence; stronger effect = higher value. B-score at 10 µM. 310,000 compounds, 1.3% hits;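 active means compounds whose thallium flux B-score, printed positive for inhibition, exceeds three library SD while starting fluorescence stays within three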;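 further: channel opened by potassium depolarization with thallium stimulus after 20 min compound exposure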
KCNQ1 act = human KCNQ1 channel potentiation or activation; CHO-K1 KCNQ1, thallium flux FluxOR fluorescence; stronger effect = higher value; B-score at 10 µM; 310,000 compounds, 0.35% hits; P51787;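 active means fluorescence ratio B-score, a plate-corrected score, at least three library SD, with initial intensity B-score within 5 SD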
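Assay system: CHO-K1 cells stably expressing KCNQ1; Medium: assay buffer with matched DMSO; Also added: K+/Tl+ depolarizing stimulus; Dosing: single dose; Timing: dye 90 min, compound 20 min, room temperature; Measured by: kinetic FluxOR thallium fluorescence, 10-s 1-Hz baseline, 110-s post-stimulus read; Read-out: peak-minus-minimum fluorescence over initial fluorescence, negative-control normalized, B-scored.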
KCNK3 inh = human KCNK3 channel inhibition, primary screen; CHO-KCNK3 thallium flux, FluxOR fluorescence; stronger effect = lower value; B-score at 10 µM; 340,000 compounds, 0.84% hits; AID 602410;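 active means B-score under library mean minus 4 SD, starting fluorescence ratio at most library mean plus 5 SD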;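 further: more negative B-score means stronger inhibition of thallium flux through KCNK3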
KCNK9 block = human KCNK9 channel inhibition; HEK293 KCNK9, FluxOR thallium flux fluorescence; stronger effect = lower value; B-score at 10 µM; 310,000 compounds, 1.2% hits;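 active means ratio B-score over 3 SD below the library mean, with starting fluorescence within 5 SD of its mean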;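 further: negative B-score means less thallium flux so channel inhibition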
KCNQ1 block val = reconfirmed blocker of the human KCNQ1 potassium channel; shares compounds with KCNQ1 block; KCNQ1 cell line, FluxOR thallium flux fluorescence; inhibition, % at 10 µM; 1,600 compounds, 93% hits; AID 588353;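 active means primary screen active, with duplicate mean exceeding buffer control mean plus 3 SD of buffer wells, cut at about 28% in these data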;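 further: 0% = buffer control ratio and 100% = XE991 inhibitor control ratio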
CHO KCNQ1 ctr = counter-screen for KCNQ1 inhibitors: effect in parental CHO cells; shares compounds with KCNQ1 block; parental CHO-K1, FluxOR thallium flux fluorescence ratio; stronger effect = lower value; zero means no signal rise above baseline; fluorescence ratio (Tl flux) at 10 µM; 1,600 compounds, 21% hits; AID 588366;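 active means mean of duplicate thallium-flux fluorescence ratios in parental host cells more than 5 SD below the buffer control mean, cut at about 0.38 in these data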;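 further: ratio is peak minus minimum fluorescence divided by baseline fluorescence; actives read low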
KCNQ1 APC inh = human KCNQ1 inhibition validated by electrophysiology; shares compounds with KCNQ1 block; KCNQ1-CHO cells, automated patch clamp current; calls only at 10 µM; 490 compounds, 20% hits; AID 624120;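 active means KCNQ1 current drop exceeding 3 SD of negative control wells, seen in both duplicate runs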;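 further: steady state current during a 2 s step from -80 to +40 mV; negative values mean current inhibition and positive values mean potentiation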
KCNQ2 spec = rat KCNQ2 inhibition in KCNQ1 inhibitor specificity screen. inhibition, % at 10 µM. KCNQ2 cells, FluxOR thallium flux fluorescence. shares compounds with KCNQ1 block. 1,600 compounds, 71% hits. AID 651746;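 active means mean percent inhibition of the KCNQ2 thallium signal more than 5 SD above the buffer-only control wells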;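 further: KCNQ2 expressed in CHO cells; 0% = buffer control wells and 100% = XE-991 inhibitor control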
Target sequence (O88943 whole entry, looked up): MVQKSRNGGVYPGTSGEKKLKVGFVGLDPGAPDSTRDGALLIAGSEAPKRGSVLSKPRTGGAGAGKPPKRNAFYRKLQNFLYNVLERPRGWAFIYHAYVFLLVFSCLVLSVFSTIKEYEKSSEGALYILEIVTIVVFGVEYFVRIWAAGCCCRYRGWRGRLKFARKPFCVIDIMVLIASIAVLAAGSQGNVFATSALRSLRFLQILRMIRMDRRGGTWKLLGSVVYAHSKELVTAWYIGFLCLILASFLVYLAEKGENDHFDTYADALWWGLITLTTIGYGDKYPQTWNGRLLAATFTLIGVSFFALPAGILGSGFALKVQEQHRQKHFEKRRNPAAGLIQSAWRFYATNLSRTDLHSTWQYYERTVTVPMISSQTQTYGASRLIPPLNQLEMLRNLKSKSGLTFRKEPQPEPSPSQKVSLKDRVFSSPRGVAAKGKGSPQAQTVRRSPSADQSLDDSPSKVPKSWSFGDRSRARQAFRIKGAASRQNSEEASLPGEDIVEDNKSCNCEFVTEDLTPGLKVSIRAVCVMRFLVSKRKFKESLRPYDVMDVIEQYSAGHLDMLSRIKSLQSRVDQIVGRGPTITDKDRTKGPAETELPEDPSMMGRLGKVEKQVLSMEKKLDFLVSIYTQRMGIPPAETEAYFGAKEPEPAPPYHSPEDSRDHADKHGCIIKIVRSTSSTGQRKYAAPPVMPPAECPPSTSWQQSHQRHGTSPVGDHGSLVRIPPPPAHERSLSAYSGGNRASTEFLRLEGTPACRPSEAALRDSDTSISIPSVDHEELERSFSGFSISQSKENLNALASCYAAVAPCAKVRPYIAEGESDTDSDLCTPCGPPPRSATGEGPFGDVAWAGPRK
KCNQ1 KCNE1 spec = selectivity of KCNQ1 inhibitors: inhibition of human KCNQ1/KCNE1 channel; shares compounds with KCNQ1 block; KCNQ1/KCNE1 cells, FluxOR thallium flux fluorescence; inhibition, % at 10 µM; 1,600 compounds, 77% hits; AID 652147;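 active means mean percent inhibition of duplicate wells above the buffer-only control mean plus 3 SD of those controls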;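 further: 0% = buffer only wells and 100% = XE-991 inhibitor control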
The depositor's hits bear a star; i = inactive; x = no result shown; + = active, no number.

SMILES	hERG protect	KCNQ1 block	KCNQ1 act	KCNK3 inh	KCNK9 block	KCNQ1 block val	CHO KCNQ1 ctr	KCNQ2 spec	KCNQ1 KCNE1 spec	others
CC(=O)c1cccc(NC(=S)NCCc2ccc(Cl)cc2)c1	-3.5	8*	i	i	i	43.0*	0.562	i	i
COc1ccc(CNC(=O)c2ccccc2C(=O)O)cc1	-2.3	i	i	i	i	x	x	x	x
Cc1cccc(C)c1OC(=O)C(c1ccccc1)c1ccccc1	-5.4	7*	i	i	i	95.5*	0.433	89.0%*	148.5%*	KCNQ1 APC inh=i
CC1(CCCN2C(=O)c3ccccc3C2=O)OCCO1	-3.7	i	i	i	i	x	x	x	x
COc1ccc(N=c2cc(-c3ccc(OC)cc3)oc3ccccc23)cc1	-11.2	12*	i	i	i	147.0*	0.364*	i	+
O=C(c1ccc(C(F)(F)F)cc1)c1c[nH]c(C(=O)NCCCn2ccnc2)c1	-20.6	7*	i	i	i	59.0*	0.441	i	89.0%*
CCN(CC)S(=O)(=O)c1ccc2oc(C(=O)NCC3COc4ccccc4O3)c(C)c2c1 (configuration not stated)	-14.7	8*	i	i	i	96.5*	0.44	81.3%*	127.5%*	KCNQ1 APC inh=i
Cc1ccc(Cl)cc1N1CCN(C(=O)CCCn2c(=O)c3cccn3c3cccnc32)CC1	-8.5	6*	i	i	i	97.5*	0.468	106.7%*	177.0%*	KCNQ1 APC inh=i
O=C(CN(C(=O)CCC(=O)Nc1ccccn1)C1CCCC1)NCc1ccccc1	-8.4	i	i	i	i	x	x	x	x
CN(C(=O)CN1CCN(c2cnn(-c3ccccc3)c(=O)c2Cl)CC1)C1CCS(=O)(=O)C1 (configuration not stated)	x	x	x	i	x	x	x	x	x
O=C(c1ccco1)N1CCN(C(=O)N2c3ccccc3Sc3ccccc32)CC1	-10.8	i	i	i	i	x	x	x	x
Cc1ccc2c(c1)[C@H]1[C@H](CO2)[C@H](c2ccccc2)[C@]2(C)C(=O)Nc3cc(F)ccc3C(=O)N12	x	x	x	i	x	x	x	x	x
S=C(NCCc1ccccc1)Nc1ccc(Cl)cc1Cl	-6.6	7*	i	i	i	33.5*	0.491	i	i
CCc1noc(C)c1C(=O)N1CCCSC1=Nc1ccccc1Cl	-16.6	7*	i	i	i	80.5*	0.429	66.3%*	110.0%*
CCCN(CCC)C(=O)C1CCCN1S(=O)(=O)c1cccc2nsnc12 (configuration not stated)	-14.8	i	i	i	i	x	x	x	x
O=C(Nc1ccc(C(=O)O)cc1)Nc1ccc([N+](=O)[O-])cc1	-6.2	i	i	i	i	x	x	x	x
COC(=O)[C@]1(C)N[C@H](CN(C)S(=O)(=O)c2ccc(-c3ccccc3)cc2)[C@@H]2C(=O)N(C)C(=O)[C@@H]21	x	x	x	i	x	x	x	x	x
Cc1ccc(S(=O)(=O)c2c(N)n(CCC(C)C)c3nc4ccccc4nc23)cc1	-11.8	15*	i	i	i	75.0*	0.42	i	97.0%*
CN(Cc1ccc(Cl)cc1Cl)C(=O)c1cccc(S(=O)(=O)N2CCN(c3ccccc3)CC2)c1	-10.8	6*	i	i	i	91.5*	0.427	90.0%*	67.5%*	KCNQ1 APC inh=i
CC(NC(=O)c1ccccc1)C(=O)NC1CCCc2ccccc21 (configuration not stated)	x	x	x	i	x	x	x	x	x
Fc1ccc(NC(=S)Nc2cccc(Cl)c2)cc1	-18.2	6*	i	i	i	47.5*	0.509	i	36.0%*
Cc1onc(-c2ccccc2)c1C(=O)Nc1nc(-c2ccc(F)c(F)c2)cs1	-8.1	7*	i	i	i	103.5*	0.515	109.0%*	120.0%*	KCNQ1 APC inh=i
CCCc1cc(C(=O)Nc2ccc(C(=O)c3ccc(F)cc3)cc2)n(C)n1	-3.4	6*	i	-12.1*	i	+	0.39	137.3%*	+
Cc1ccc(-c2ccc(=O)n(Cc3c(F)cccc3Cl)n2)cc1	-5.7	i	i	i	i	x	x	x	x
COc1cc(/C=C/CNC[C@H]2O[C@@H](n3ccc(=O)[nH]c3=O)[C@H](O)[C@@H]2O)ccc1O	x	x	x	i	x	x	x	x	x
SMILES	hERG protect	KCNQ1 block	KCNQ1 act	KCNK3 inh	KCNK9 block	KCNQ1 block val	CHO KCNQ1 ctr	KCNQ2 spec	KCNQ1 KCNE1 spec	others
O=S(=O)(Nc1c(O)ccc2ccccc12)c1ccc(F)cc1	-21.3	10*	i	i	i	42.5*	0.642	i	55.0%*
COCc1cc(Sc2ccc(Cl)cc2)nc(-c2ccccc2)n1	-12.1	6*	i	i	i	77.0*	0.493	90.7%*	79.5%*
O=C(OCC(=O)N1CCCC1=O)c1nc(Cl)c(Cl)c(Cl)c1Cl	-15.2	i	i	i	i	x	x	x	x
COC(=O)c1ccc(N=Cc2c(C(F)(F)F)[nH][nH]c2=O)cc1	-13.4	i	i	i	i	x	x	x	x
COc1cc(/C=C/c2nc(-c3ccccc3O)n[nH]2)cc(OC)c1OC	-33.7	6*	i	i	i	116.0*	0.381	113.0%*	190.0%*
COc1ccc(OC)c(NC(=O)NNC(=O)COc2ccc(-c3ccccc3)cc2)c1	-11.9	i	i	i	i	x	x	x	x
O=C(OCCN1CCN(c2ncc(C(F)(F)F)cc2Cl)CC1)c1ccc(Cl)cc1	-10.3	i	i	i	i	x	x	x	x
CCN1/C(=C/c2ccc3cc(C)ccc3[n+]2CC)Sc2ccccc21	-36.9	17*	i	i	i	+	0.0355*	i	i
CC(C)(C)OC(=O)COc1cc(F)ccc1[N+](=O)[O-]	x	x	x	i	x	x	x	x	x
O=C(c1ccc(-c2cc(O)c3ncccc3c2)cc1)N1CCNCC1	x	x	x	i	x	x	x	x	x
C=CCn1cnc2c(c1=O)c1nc3ccccc3nc1n2/N=C/c1cc(OC)c(OC)c(OC)c1	-28.7	i	i	i	i	x	x	x	x
CCN(CC)S(=O)(=O)c1ccc2c(c1)c(=O)c(C(=O)N1CCN(c3ccccn3)CC1)cn2C	-7.0	i	i	i	i	x	x	x	x
Nc1cc(=O)[nH]c(SCC(=O)NC2CCCCCCC2)n1	x	x	x	i	x	x	x	x	x
S=C(NCCc1ccccc1)Nc1cccc2cnccc12	-15.7	7*	i	i	i	29.0*	0.542	i	i
